This note sets out measurements from ChEMBL document CHEMBL3286166, “Structure-activity relationships of the truncated norzoanthamines exhibiting collagen protection toward anti-osteoporotic activity” (Bioorg Med Chem, 2014).

For this assay, the species on record is Rattus norvegicus. Briefly: Binding affinity to rat tail type 1 collagen assessed as collagen protection activity against Clostridium histolyticum collagenase-mediated digestion at 10 uM after 180 mins by Sirius red dye based microplate reader analysis relative to norzoanthamine. Put shortly: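 Acid-solubilized rat tail type I collagen diluted to 1.11 mg/mL in 50 mM Tris (pH 7.4) with 100 mM NaCl and 5 mM CaCl₂. Compound in the same buffer added, 5 min at 37 °C. Digestion started with 2 mg/mL Clostridium histolyticum collagenase at 37 °C. Aliquots at 30–180 min stained with Sirius red, 30 min room temperature, then centrifuged. Remaining collagen at 180 min normalized to norzoanthamine; buffer-only negative control; up to five samples per test.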
Consider `C[C@H]1C[C@@H]2CN[C@H](C1)O2`, for which the Activity was 31%. As for `C[C@H]1C[C@@H]2CN(Cc3ccc4ccccc4c3)[C@H](C1)O2`, the Activity is 65%.

Turning to `COC(=O)c1ccccc1-c1ccc(CN2C[C@H]3C[C@H](C)C[C@@H]2O3)cc1`, the Activity was 25%. On to `C[C@@]12CCC[C@]3(OC(=O)C1)N(Cc1ccccc1)CCC[C@@]23C`, for which the Activity was 11%.

As to `CCCCc1ccc(CN2C[C@H]3C[C@H](C)C[C@@H]2O3)cc1`, the Activity was 45%. With `C[C@H]1C[C@@H]2CN3[C@](CC[C@@]4(C)[C@]5(C)CCC[C@]34OC(=O)C5)(C1)O2`, the Activity worked out at 100%. Turning to `C[C@H]1C[C@@H]2CN(Cc3ccccc3)[C@H](C1)O2`, the Activity came out at 47%. On to `C[C@H]1C[C@@H]2CN3C4=CCCC[C@]4(C)CC[C@@]3(C1)O2`, for which the Activity worked out at 31%. To `CCCCN1CCC[C@@]2(C)[C@]3(C)CCC[C@]12OC(=O)C3` belongs 17%. Then `C[C@H]1C[C@@H]2CN(Cc3ccc(-c4ccccc4)cc3)[C@H](C1)O2`, with 20%; and `COC(=O)C[C@@]1(C)[C@H]2C(=O)C[C@@H]3C(=O)C=C(C)C[C@H]3[C@]2(C)C=C2N3C[C@H]4C[C@H](C)C[C@]3(CC[C@]21C)O4`, with 5%; and `COC(=O)c1cccc(CN2C[C@H]3C[C@H](C)C[C@@H]2O3)c1`, with 25%.

For `C[C@@H]1C[C@H]2CN3[C@@](CC[C@]4(C)[C@@]5(C)CCC[C@@]34OC(=O)C5)(C1)O2`, the Activity was 76%.

Turning to `C[C@H]1C[C@@H]2CN(C(=O)OC(C)(C)C)[C@H](C1)O2`, the Activity was 23%.

For `COCCN1CCC[C@@]2(C)[C@]3(C)CCC[C@]12OC(=O)C3`, the Activity was 15%.
